The source made the active and inactive calls.
Experiments:
HEK293T = assay: Binding affinity to Brd2-H2A.Z protein-protein interaction in human 293T cells at 200 nM for 2 hrs by Western blotting analysis; type: cell-based
Method in brief: (§1)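 293T cells transfected with Flag-H2A.Z or Flag-H2A (for line 5, co-transfected with YFP-Brd2), treated with 200 nM for 2 hrs (DMSO vehicle) before harvest. Read-out by Western blot of input and of Flag IP of MNase-digested mononucleosomes, overnight at 4°C on M2-agarose.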

HEK-293T [1] = assay: Effect on human 293T cells expressing YFP-Brd2 assessed as increase in protein immunoprecipitated cells at 200 nM for 2 hrs; type: functional, cell-based; method in brief: as §1
HEK-293T [2] = assay: Effect on human 293T cells assessed as increase in histone acetylation at 200 nM for 2 hrs by Western blotting analysis; type: functional, cell-based; method in brief: as §1
LNCaP [3] = assay: Inhibition of Brd2-H2A.Z protein-protein interaction in human LNCaP cells at 125 to 250 nM by Western blotting analysis; type: cell-based; conditions: dose 125-250 nM
LNCaP [4] = assay: Inhibition of Brd2-KLK2 protein-protein interaction in DHT stimulated human LNCaP cells at 125 to 250 nM measured for 60 mins by ChIP analysis; type: cell-based; conditions: dose 125-250 nM
Method in brief: (§2)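 LNCaP cells held 72 hrs in phenol-red-free RPMI with 5% charcoal-stripped FBS, pretreated with compound, then stimulated with 10 nM DHT (ethanol control). Brd2 occupancy at enhancer and promoter regions measured by ChIP 60 min after stimulation.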

LNCaP [5] = assay: Effect on DHT stimulated human LNCaP cells assessed as decrease in histone acetylation at 125 to 250 nM measured for 60 mins by ChIP analysis; type: functional, cell-based; conditions: dose 125-250 nM
LNCaP [6] = assay: Effect on human LNCaP cells assessed as decrease in KLK2 mRNA expression pretreated with compound for 24 hrs followed by androgen stimulation for 24 hrs by RT-qPCR analysis; type: functional, cell-based; conditions: dose 125-500 nM
Method in brief: (§3)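 LNCaP cells grown 72 hrs in phenol-red-free RPMI with 5% charcoal-stripped FBS, pretreated with compound, then stimulated with 10 nM DHT (ethanol vehicle for controls). Transcript levels measured by RT-qPCR.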

LNCaP [7] = assay: Inhibition of Brd2-PSA protein-protein interaction in DHT stimulated human LNCaP cells at 125 to 250 nM measured for 60 mins by ChIP analysis; type: cell-based; conditions: dose 125-250 nM; method in brief: as §2
LNCaP [8] = assay: Effect on human LNCaP cells assessed as decrease in PSA mRNA expression pretreated with compound for 24 hrs followed by androgen stimulation for 24 hrs by RT-qPCR analysis; type: functional, cell-based; conditions: dose 125-500 nM; method in brief: as §3
LNCaP [9] = assay: Antiproliferative activity against human LNCaP cells for 24 hrs by MTS assay; type: functional, cell-based; conditions: dose 125-500 nM
Method in brief: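 LNCaP cells seeded in 96-well plates and grown 24 hrs, then exposed to a range of concentrations (DMSO vehicle control) for 24 hrs. MTS reagent added and absorbance read at 490 nm.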

CC(/C=C/C(=O)NO)=C\[C@@H](C)C(=O)c1ccc(N(C)C)cc1
active: Activity (HEK293T) | Activity (HEK-293T [1]) | Activity (HEK-293T [2])

Cc1sc2c(c1C)C(c1ccc(Cl)cc1)=N[C@@H](CC(=O)OC(C)(C)C)c1nnc(C)n1-2
active: inhibition (LNCaP [3]) | inhibition (LNCaP [4]) | Activity (LNCaP [5]) | Activity (LNCaP [6]) Dose-Dependent Effect | inhibition (LNCaP [7]) | Activity (LNCaP [8]) Dose-Dependent Effect | Activity (LNCaP [9]) Dose-Dependent Effect
